Each structure is given as a SMILES string. Where only a bound is given, the exact number is not on record here.

Experiment [1] deals with BE-WT. The experiment is described as follows: Cytotoxicity against BE human colon carcinoma cell lines BE-WT(No NQO1 activity). It is filed as functional, cell-based. In short, it runs like this:
(§1)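 MTT assay in BE colon carcinoma cells, wild-type (BE-WT) or stably transfected with human NQO1 cDNA (BE-NQ). Cells grown in MEM/10% FBS at 37 °C, 5% CO2, plated at (1–2) × 10^4 cells/mL and attached 16 h. Drug exposure 2 h, then drug-free medium for 5–7 days. MTT for 4 h, formazan dissolved in DMSO, A550. IC50 taken from % control versus concentration plots.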

Experiment [2] has as its target NAD(P)H dehydrogenase [quinone] 1 (Homo sapiens) (UniProt P15559). The experiment is described as follows: NADH oxidation is used as a measure metabolism since 1 mol of NADH is oxidized for each mole of compound that is reduced. The format is functional.
Experiment [3] deals with BE-NQ. The experiment can be described thus: Cytotoxicity against BE human colon carcinoma cell lines BE-NQ( high NQO1 activity). It is filed as functional, cell-based. The essentials: as §1
The target in experiment [4] is NAD(P)H dehydrogenase [quinone] 1 (Homo sapiens) (UniProt P15559). The experiment can be described thus: Ability to inactivate Recombinant human NQO1. The format is functional. On the set-up: concentration or dose not given beside the values. The essentials: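 Recombinant hNQO1 (1–2 µg) preincubated 30 min at 22 °C with 10 µM indolequinone, with or without 100 µM NADH, in 25 mM Tris-HCl pH 7.4 + 2 mg/mL Tween-20. Reaction stopped with cold Tris-HCl/250 mM sucrose. Residual activity measured as reduction of 40 µM DPIP with 200 µM NADH (0.7 mg/mL BSA) at 600 nm for 30 s. Reported as % remaining, +NADH versus −NADH.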
NAD(P)H dehydrogenase [quinone] 1 (Homo sapiens), sequence (P15559 whole entry): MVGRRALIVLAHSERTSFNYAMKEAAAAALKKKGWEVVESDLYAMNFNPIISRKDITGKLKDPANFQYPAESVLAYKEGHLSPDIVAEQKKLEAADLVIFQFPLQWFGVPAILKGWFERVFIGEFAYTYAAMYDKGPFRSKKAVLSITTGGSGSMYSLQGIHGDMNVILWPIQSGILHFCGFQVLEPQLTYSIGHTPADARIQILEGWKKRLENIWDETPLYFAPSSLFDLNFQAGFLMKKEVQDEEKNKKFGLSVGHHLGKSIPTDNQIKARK

Turning to `COC1=CC(=O)c2c(c(COC(=O)Cc3ccc(-c4ccccc4)cc3)c(C)n2C)C1=O`, the IC50 (usually the point on the concentration scale where inhibition reaches its midpoint) was 5.5 µM in experiment [1] and 5.1 µM in experiment [3]. This compound registered a Metabolism in experiment [2] of 0.09 µM/min/mg. Besides, in experiment [4], the Enzyme activity was found to be 0%.

As to `COC1=CC(=O)c2c(c(COC(C)=O)c(C)n2C)C1=O`, the Enzyme activity in experiment [4] was 0%. In experiment [2], `CCc1c(CO)c2c(n1Cc1ccccc1)C(=O)C=C(OC)C2=O` came in with a Metabolism of 0.9 µM/min/mg. Regarding `COC(=O)c1c2c(n(C)c1C)C(=O)C(C)=C(OC)C2=O`, the Metabolism in experiment [2] came to 13.7 µM/min/mg. For `CCOC(=O)c1c2c(n(C3CC3)c1C)C(=O)C=C(OC)C2=O`, in experiment [2], the Metabolism was 36.6 µM/min/mg. `COC1=C(C)C(=O)c2c(c(CO)c(C)n2C)C1=O` had a Metabolism in experiment [2] of 3.8 µM/min/mg. On the same count and under the same terms, the figure for `COC1=CC(=O)c2c(c(CO)c(C)n2C2CC2)C1=O` is 14 µM/min/mg; for `CCCn1c(C)c(C(=O)OCC)c2c1C(=O)C=C(OC)C2=O` it is 77.6 µM/min/mg. With `COC1=CC(=O)c2c(c(CO)cn2C)C1=O`, the IC50 in experiment [1] and in experiment [3] was over 50 µM each time. The compound also registered a Metabolism in experiment [2] of 13.6 µM/min/mg. In addition, the Enzyme activity in experiment [4] was found to be 96%. Regarding `CCCn1c(C)c(C(=O)OCC)c2c1C(=O)C(C)=C(OC)C2=O`, the Metabolism in experiment [2] was determined as 18.6 µM/min/mg. For `COC1=CC(=O)c2c(c(COc3ccc(NC(C)=O)cc3)c(C)n2C)C1=O`, the IC50 in experiment [1] came out at 10.3 µM; in experiment [3] it was 6.6 µM. In addition, the Metabolism in experiment [2] was found to be 0.38 µM/min/mg. For `COC1=CC(=O)c2c(c(COc3ccc([N+](=O)[O-])cc3F)c(C)n2C)C1=O`, the IC50 in experiment [1] was determined as 1.5 µM; in experiment [3], 1.2 µM. This compound returned a Metabolism in experiment [2] of 0.05 µM/min/mg. For the same compound, in experiment [4], the Enzyme activity came out at 0%. Take `COC1=CC(=O)c2[nH]c(C)c(C(C)O)c2C1=O` (centres undefined): the Metabolism in experiment [2] is 27.7 µM/min/mg. Take `CCOC(=S)SCc1c2c(n(C)c1C)C(=O)C=C(OC)C2=O`: the IC50 in experiment [1] and in experiment [3] was over 50 µM each time. In experiment [2], this compound returned a Metabolism of 1.1 µM/min/mg.

In the case of `CN1CCN(C2=CC(=O)c3c(c(CO)c(-c4ccccc4)n3C)C2=O)CC1`, in experiment [2], the Metabolism came to 0.15 µM/min/mg.

Compound `COC1=C(C)C(=O)c2c(c(CO)c(C)n2CCN2CCOCC2)C1=O` returned a Metabolism in experiment [2] of 7.6 µM/min/mg.

`CCOC(=O)c1c2c(n(CCN3CCOCC3)c1C)C(=O)C(C)=C(OC)C2=O` showed a Metabolism in experiment [2] of 39.4 µM/min/mg. Same read-out and setting: for `CCCn1c(C)c(CO)c2c1C(=O)C=C(OC)C2=O` the value was 1.3 µM/min/mg; for `COC1=CC(=O)c2c(c(COc3ccccc3)c(C)n2C)C1=O`, 0.28 µM/min/mg.

`COC1=CC(=O)c2c(c(COc3cc([N+](=O)[O-])ccc3OC)c(C)n2C)C1=O`: the IC50 in experiment [1] amounted to 34.4 µM; in experiment [3], 6.5 µM. This compound also gave a Metabolism in experiment [2] of 0.05 µM/min/mg. Also, in experiment [4], the Enzyme activity turned out to be 13%.

`CCOC(=O)c1c2c(n(-c3ccccc3)c1C)C(=O)C(C)=C(OC)C2=O` yielded a Metabolism in experiment [2] of 7.9 µM/min/mg. On the same count and under the same terms, for `CCc1c(C(=O)OC)c2c(n1Cc1ccccc1)C(=O)C=C(OC)C2=O` the value was 9.3 µM/min/mg; for `COC1=CC(=O)c2[nH]c(C)c(C(C)=O)c2C1=O`, 29.8 µM/min/mg; for `CCCn1c(C)c(CO)c2c1C(=O)C(C)=C(OC)C2=O`, 1.7 µM/min/mg. Regarding `CCOC(=O)CNC(=O)OCc1c2c(n(C)c1C)C(=O)C=C(OC)C2=O`, the IC50 in experiment [1] was determined as 3.8 µM; in experiment [3] it was 3.2 µM. The compound further yielded a Metabolism in experiment [2] of 0.11 µM/min/mg. The Enzyme activity in experiment [4] is 19%.

In experiment [2], `COC1=CC(=O)c2c(c(C(C)O)c(C)n2C)C1=O` (centres undefined) returned a Metabolism of 10.4 µM/min/mg. Turning to `COC1=C(C)C(=O)c2c(c(CO)c(C)n2-c2ccccc2)C1=O`, in experiment [2], the Metabolism came to 3 µM/min/mg.

On to `COC1=CC(=O)c2c(c(CO)c(C)n2-c2ccccc2)C1=O`, for which the Metabolism in experiment [2] was 6 µM/min/mg. Consider `COC1=CC(=O)c2c(c(COc3ccc([N+](=O)[O-])cc3)cn2C)C1=O`, for which the IC50 in experiment [1] was determined as 1.05 µM; in experiment [3] it was 0.44 µM. Moreover, in experiment [2], the Metabolism stood at 0.29 µM/min/mg. The Enzyme activity in experiment [4] is 52%. `Cc1c(C(C)O)c2c(n1C)C(=O)C=C(N1CCOCC1)C2=O` (centres undefined) had a Metabolism in experiment [2] of 0.27 µM/min/mg. The same measure, in the same setting: for `CCOC(=O)c1c2c(n(-c3ccccc3)c1C)C(=O)C=C(OC)C2=O` the value was 16.4 µM/min/mg.

For `COC1=CC(=O)c2c(c(COc3ccc([N+](=O)[O-])cc3OC)c(C)n2C)C1=O`, the IC50 in experiment [1] was determined as 1.5 µM; in experiment [3] it was 0.51 µM. Also, the Metabolism in experiment [2] was 0.05 µM/min/mg. With `CCOC(=O)c1c2c(n(C)c1-c1ccc3ccccc3c1)C(=O)C=C(OC)C2=O`, the figures for the IC50 in experiment [1] and in experiment [3] were 49 µM and over 50 µM, respectively. For the same compound, in experiment [2], the Metabolism was found to be 0.23 µM/min/mg. Regarding `COC1=CC(=O)c2c(c(CO)c(-c3ccc4ccccc4c3)n2C)C1=O`, the IC50 in experiment [1] and in experiment [3] was over 50 µM each time. This compound registered a Metabolism in experiment [2] of 4 µM/min/mg. In the case of `CCOC(=O)c1c2c(n(-c3ccc(F)cc3)c1C)C(=O)C=C(OC)C2=O`, in experiment [2], the Metabolism was determined as 3.9 µM/min/mg. Compound `COC1=CC(=O)c2c(c(CO)c(C)n2-c2ccc(F)cc2)C1=O` yielded a Metabolism in experiment [2] of 9.2 µM/min/mg.

Source of the values: ChEMBL document CHEMBL1134780, “Indolequinone antitumor agents: correlation between quinone structure and rate of metabolism by recombinant human NAD(P)H:quinone oxidoreductase. Part 2” (J Med Chem, 2001).
